According to ChEMBL document CHEMBL5712077, “Secreted heat shock protein 90 promotes prostate cancer stem cell heterogeneity” (Oncotarget, 2017):
Calls of active or inactive are those of the source. The calls are words filed in the database; no cut-off is given here.

Assays:
Details in all cases: time 3.0 day
ARCaPE [1] = assay: Inhibition of extracellular Hsp90 in human ARCaPE cells expressing Hsp90 assessed as increase in spheroid growth at 1 uM for 3 days and cells were treated post spheroid suspension by microscopic analysis; type: cell-based
Procedure, shortened: (§1)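 Spheroid passaging with inhibitor exposure. Pre-treatment: inhibitor given for 3 days before suspension. Post-treatment: inhibitor given at initial suspension. Continuous: 3-day pre-treatment, then kept on inhibitor in spheroid culture. Cells seeded at 2000 per well in low-attachment plates in DMEM/F12 with N2 and B27. Spheres of at least 5 cells counted at day 10-14 for each passage. Compared with untreated cells by Student's t-test.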

ARCaPE [2] = assay: Inhibition of extracellular Hsp90 in human ARCaPE cells expressing Hsp90 assessed as decrease in spheroid growth at 1 uM for 3 days and cells were treated under continuous condition by microscopic analysis; type: cell-based; procedure, shortened: as §1
ARCaPE [3] = assay: Inhibition of extracellular Hsp90 in human ARCaPE cells expressing Hsp90 assessed as decrease in spheroid growth at 1 uM for 3 days and cells were treated pre-spheroid suspension by microscopic analysis; type: cell-based; procedure, shortened: as §1
DU-145 [4] = assay: Inhibition of extracellular Hsp90 in human DU-145 cells expressing Hsp90 assessed as reduction in side population ast 1 uM after 3 days by Hoechst staining based flow cytometry; type: cell-based
Procedure, shortened: (§2)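 Side population by flow cytometry after 3 days of inhibitor treatment. Cells at 1 x 10^6/mL in culture medium were stained with Hoechst 33342 at 5 ug/mL for 2 h at 37C, protected from light. Propidium iodide excluded dead cells. UV laser; Hoechst red 620 nm against blue 448 nm. Gate set on 50 uM verapamil controls. At least three repeats, Student's t-test.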

DU-145 [5] = assay: Inhibition of extracellular Hsp90 in human DU145 cells expressing Hsp90 assessed as decrease in spheroid growth at 1 uM for 3 days and cells were treated pre-spheroid suspension by microscopic analysis; type: cell-based; procedure, shortened: as §1
DU-145 [6] = assay: Inhibition of extracellular Hsp90 in human DU145 cells expressing Hsp90 assessed as decrease in spheroid growth at 1 uM for 3 days and cells were treated under continuous condition by microscopic analysis; type: cell-based; procedure, shortened: as §1
M12 = assay: Inhibition of extracellular Hsp90 in human M12 cells expressing Hsp90 assessed as reduction in side population ast 1 uM after 3 days by Hoechst staining based flow cytometry
[7] = biological target: Histone-lysine N-methyltransferase EZH2 (Homo sapiens) (UniProt Q15910); assay: Inhibition of EZH2 in human ARCaPE cells expressing Hsp90 assessed as reduction in side population at 500 nM after 3 days by Hoechst staining based flow cytometry; type: cell-based; procedure, shortened: as §2
[8] = biological target: Histone-lysine N-methyltransferase EZH2 (Homo sapiens) (UniProt Q15910); assay: Inhibition of EZH2 in human DU-145 cells expressing Hsp90 assessed as reduction in side population at 500 nM after 3 days by Hoechst staining based flow cytometry; type: cell-based; procedure, shortened: as §2
[9] = biological target: Histone-lysine N-methyltransferase EZH2 (Homo sapiens) (UniProt Q15910); assay: Inhibition of EZH2 in human ARCaPE cells expressing Hsp90 assessed as decrease in spheroid growth at 500 nM for 3 days and cells were treated pre-spheroid suspension by microscopic analysis; type: cell-based; procedure, shortened: as §1
[10] = biological target: Histone-lysine N-methyltransferase EZH2 (Homo sapiens) (UniProt Q15910); assay: Inhibition of EZH2 in human ARCaPE cells expressing Hsp90 assessed as decrease in spheroid growth at 500 nM for 3 days and cells were treated under continuous condition by microscopic analysis; type: cell-based; procedure, shortened: as §1
[11] = biological target: Histone-lysine N-methyltransferase EZH2 (Homo sapiens) (UniProt Q15910); assay: Inhibition of EZH2 in human ARCaPE cells expressing Hsp90 assessed as decrease in spheroid growth at 500 nM for 3 days and cells were treated post-spheroid suspension by microscopic analysis; type: cell-based; procedure, shortened: as §1
[12] = biological target: Histone-lysine N-methyltransferase EZH2 (Homo sapiens) (UniProt Q15910); assay: Inhibition of EZH2 in human DU-145 cells expressing Hsp90 assessed as decrease in spheroid growth at 500 nM for 3 days and cells were treated pre-spheroid suspension by microscopic analysis; type: cell-based; procedure, shortened: as §1
[13] = biological target: Histone-lysine N-methyltransferase EZH2 (Homo sapiens) (UniProt Q15910); assay: Inhibition of EZH2 in human DU-145 cells expressing Hsp90 assessed as decrease in spheroid growth at 500 nM for 3 days and cells were treated under continuous condition by microscopic analysis; type: cell-based; procedure, shortened: as §1
[14] = biological target: Histone-lysine N-methyltransferase EZH2 (Homo sapiens) (UniProt Q15910); assay: Inhibition of EZH2 in human DU-145 cells expressing Hsp90 assessed as decrease in spheroid growth at 500 nM for 3 days and cells were treated post-spheroid suspension by microscopic analysis; type: cell-based; procedure, shortened: as §1

Sequence of Histone-lysine N-methyltransferase EZH2 (Homo sapiens) (Q15910 whole entry, looked up): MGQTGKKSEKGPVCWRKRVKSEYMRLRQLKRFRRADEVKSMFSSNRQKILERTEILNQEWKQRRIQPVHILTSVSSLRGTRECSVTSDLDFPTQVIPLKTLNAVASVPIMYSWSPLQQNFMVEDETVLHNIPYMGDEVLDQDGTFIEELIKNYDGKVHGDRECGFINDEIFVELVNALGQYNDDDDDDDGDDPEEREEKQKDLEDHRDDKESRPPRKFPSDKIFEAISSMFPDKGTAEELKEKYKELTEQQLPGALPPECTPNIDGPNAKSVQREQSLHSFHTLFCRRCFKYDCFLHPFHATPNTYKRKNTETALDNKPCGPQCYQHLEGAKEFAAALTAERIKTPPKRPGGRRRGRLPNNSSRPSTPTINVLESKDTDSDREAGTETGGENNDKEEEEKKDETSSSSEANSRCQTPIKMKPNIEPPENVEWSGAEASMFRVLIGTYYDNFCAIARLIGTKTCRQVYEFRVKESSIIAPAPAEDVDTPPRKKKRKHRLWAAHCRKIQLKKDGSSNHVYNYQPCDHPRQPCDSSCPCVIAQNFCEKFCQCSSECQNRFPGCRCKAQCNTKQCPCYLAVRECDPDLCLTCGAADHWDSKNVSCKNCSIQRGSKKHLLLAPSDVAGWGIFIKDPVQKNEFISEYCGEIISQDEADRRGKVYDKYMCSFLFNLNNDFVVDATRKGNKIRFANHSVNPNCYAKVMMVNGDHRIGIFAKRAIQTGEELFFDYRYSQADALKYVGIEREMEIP

Row | Structure (SMILES) | inhibition (ARCaPE [1]) | inhibition (ARCaPE [2]) | inhibition (ARCaPE [3]) | inhibition (DU-145 [4]) | inhibition (DU-145 [5]) | inhibition (DU-145 [6]) | inhibition (M12) | inhibition [7] | inhibition [8] | inhibition [9] | inhibition [10] | inhibition [11] | inhibition [12] | inhibition [13] | inhibition [14]
1 | COC1=C2C[C@@H](C)C[C@H](OC)[C@H](O)[C@@H](C)/C=C(\C)[C@H](OC(N)=O)[C@@H](OC)/C=C\C=C(/C)C(=O)NC(=CC1=O)C2=O | inactive | Active | Active | Active | Active | Active | Active | – | – | – | – | – | – | – | –
2 | CCCc1cc(C)[nH]c(=O)c1CNC(=O)c1cc(-c2ccnc(N3CCN(C)CC3)c2)cc2c1cnn2C(C)C | – | – | – | – | – | – | – | Active | Active | Active | Active | Active | Active | Active | Active
